Laboratory results published in PubChem BioAssay.
Results filed as inconclusive are left out.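 The calls were made as follows, unless noted: active = viability at or below 27.92% in each of two runs, the all-compound median minus 4 SD; inconclusive = no clear call, values can overlap the other calls; inactive = the rest.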

Legend:
[1] = S. cerevisiae growth inhibition in permissive medium (OD615), pilot counter-assay for S. cerevisiae lifespan shortening project, permissive growth control (AID 705;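 active = growth inhibition above 25% in both replicates, a cutoff set 3 SD above the mean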); conditions: OD615, 24 h, at 10 µM, stronger effect = higher value
Method in brief: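 System: S. cerevisiae with engineered DeaD lifespan system / Measured by: absorbance (optical density) at 615 nm / Read-out: reduction in yeast growth (OD615) / Times: 4 h cell pre-growth, 24 h exposure at 30 °C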

[2] = S. cerevisiae growth inhibition in restrictive medium, OD615, pilot screen, restrictive growth control, yeast lifespan reduction project (AID 706;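 active = growth inhibition above a set limit, 3 SD over mean compound inhibition, in both replicates, cut at about 43% in these data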;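 also: modified DeaD lifespan yeast strain shifted to restrictive glucose medium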); conditions: OD615, 48 h, at 10 µM, stronger effect = higher value
Method in brief: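 System: Engineered S. cerevisiae DeaD strain | Buffer or medium: Glucose-based CSMM-D restrictive medium | Schedule: 4 h pre-incubation, 48 h exposure at 30 °C | Technique: Optical density at 615 nm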

[3] = doxorubicin toxicity protection in MRP-1 cells – H69AR cells, CellTiter-Glo, duplicate, MRP-1 activator project, pilot screen (AID 807;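 active = viability increase at or above a cutoff of the median across tested compounds plus 3 SD, cut at about 8.5% in these data, passing the limit was not always enough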;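 also: compound pretreatment 18-22 h then 72 h combined with doxorubicin; 0% = doxorubicin alone and 100% = vehicle without doxorubicin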); conditions: H69AR viability with doxorubicin, CellTiter-Glo luminescence; at 10 µM; stronger effect = higher value
[4] = viability of HCT116 without oncogenic beta-catenin – human colon tumor cells, pilot screen (AID 823;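 active = cell viability at or below a set limit in both duplicate runs, the limit being the all-compound median minus 4 SD, cut at about 23% in these data, passing the limit was not always enough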;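 also: 0% = wells killed by 20 µM Hyamine and 100% = untreated DMSO cell wells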); conditions: HCT116 beta-catenin knockout viability, CellTiter-Glo, 60 h; at 10 µM; stronger effect = lower value
[5] = viability of PTEN-null HCT116 cells – cell-based, HCT116 clonal line, CellTiter-Glo, pilot screen (AID 824); conditions: HCT116 PTEN-deleted viability, 60 h, at 10 µM, stronger effect = lower value;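 also: 0% = 20 µM Hyamine control and 100% = vehicle cell control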
[6] = RAM pathway blockade in budding yeast – dse1pr::URA3 reporter, 5-FOA selection, pilot screen (AID 869;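 active = inhibition over a set limit, the all-compound mean plus 3 SD, in both replicate runs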;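 also: 0% = DMSO wells with no growth and 100% = 10 µM 1-NA-PP1 with full growth; RAM network block rescues cells from 5-FOA so hits raise OD615 growth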); conditions: S. cerevisiae dse1pr::URA3 5-FOA growth, OD615, 2 d; at 10 µM; stronger effect = higher value; strain carries analog-sensitive mutant Cbk1 kinase
[7] = RAM signaling pathway blockade in yeast – S. cerevisiae, Pdr1DBD-CYC8 efflux-inhibited sensitized strain, primary screen (AID 1298;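 active = RAM network inhibition above 8.4% in each of two replicates, 3 SD over the compound average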;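 also: 0% = DMSO untreated cells without growth and 100% = 10 µM 1-NA-PP1 full growth; higher means more yeast growth rescued from 5-FOA killing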); conditions: S. cerevisiae cbk1-as DSE1-URA3 strain, 5-FOA growth OD615, 2 d; at 50 µM; stronger effect = higher value

CSC1=C(C#N)C(c2ccc(C(C)C)cc2)CC(=O)N1 (stereo unspecified)
inactive: growth inhibition [1] -4.75% | growth inhibition [2] -18.3% | viability increase [3] 0.04% | viability [4] 99.6% | viability [5] 91% | inhibition [6] 2% | RAM network inhibition [7] 1.87%

Cc1noc(NS(=O)(=O)c2ccc(NC(=O)CCn3c(=O)oc4ccccc43)cc2)c1C
inactive: growth inhibition [1] 0.07% | growth inhibition [2] -7.86% | viability increase [3] -1.22% | viability [4] 97.7% | viability [5] 96.2% | inhibition [6] 1.24% | RAM network inhibition [7] 6.07%

CN1CCN(S(=O)(=O)c2ccc3c4c(cccc24)C(=O)N3)CC1
inactive: growth inhibition [1] -11.8% | growth inhibition [2] -4.42% | viability increase [3] -2% | viability [4] 110% | viability [5] 96.4% | inhibition [6] 1.18% | RAM network inhibition [7] 1.28%

O=C1C2CC=C(Cl)CC2C(=O)N1CC1Cc2ccccc2CO1 (stereo unspecified)
inactive: growth inhibition [1] -5.07% | growth inhibition [2] 0.875% | viability increase [3] 1.29% | viability [4] 96.2% | viability [5] 101% | inhibition [6] 2.77% | RAM network inhibition [7] -2.81%

COc1ccc(CN2C(=O)CCC2(C)C(=O)NC2CCCC2)c(OC)c1 (stereo unspecified)
inactive: growth inhibition [1] -5.04% | growth inhibition [2] -4.46% | viability increase [3] 0.91% | viability [4] 105% | viability [5] 101% | inhibition [6] 0.71% | RAM network inhibition [7] 2.04%

Cc1nccc2[nH]c(=O)c(C(=O)NC3CCN(Cc4ccccc4)CC3)cc12
inactive: growth inhibition [1] -0.105% | growth inhibition [2] -8.34% | viability increase [3] -3.81% | viability [4] 104% | viability [5] 93.9% | inhibition [6] 1.82% | RAM network inhibition [7] 7.9%

CC1CCCN(c2nc3c(c(=O)[nH]c(=O)n3C)n2CCSc2nc3ccccc3o2)C1 (stereo unspecified)
inactive: growth inhibition [1] -1.52% | growth inhibition [2] -1.66% | viability increase [3] -3.56% | viability [4] 98% | viability [5] 98.5% | inhibition [6] 0.55% | RAM network inhibition [7] 7.08%

Cc1cc(NC(=O)c2cc3n(n2)C(C(F)(F)F)CC(c2ccco2)N3)no1 (stereo unspecified)
inactive: growth inhibition [1] 5.72% | growth inhibition [2] 5.53% | viability increase [3] -0.69% | viability [4] 98.8% | viability [5] 94.6% | inhibition [6] 0.475% | RAM network inhibition [7] 1.13%

Cc1ccc(C)c(SCC(=O)OCC(=O)Nc2ccc(S(=O)(=O)N3CCOCC3)cc2)c1
inactive: growth inhibition [1] -20.4% | growth inhibition [2] -17.7% | viability increase [3] -1.73% | viability [4] 97.8% | viability [5] 92.9% | inhibition [6] 1.02% | RAM network inhibition [7] 5.86%

Cc1nc2cc(-c3cccc(F)c3)nn2c(C)c1CCC(=O)N1CCN(c2ccccn2)CC1
inactive: growth inhibition [1] -0.315% | growth inhibition [2] 3.5% | viability increase [3] -1.74% | viability [4] 87.2% | viability [5] 77.1% | inhibition [6] 0.32% | RAM network inhibition [7] 4.65%

CCCCn1c(CCNC(=O)CC)nc2ccccc21
inactive: growth inhibition [1] -8.93% | growth inhibition [2] -5.17% | viability increase [3] -1.11% | viability [4] 98.8% | viability [5] 101% | inhibition [6] 1.86% | RAM network inhibition [7] 5.26%

O=C(Nc1ccc(F)cc1)C1CCCN(S(=O)(=O)c2cccc3cccnc23)C1 (stereo unspecified)
inactive: growth inhibition [1] -10.2% | growth inhibition [2] -7.79% | viability increase [3] -0.85% | viability [4] 80.8% | viability [5] 80.3% | inhibition [6] 2.16% | RAM network inhibition [7] 7.62%

Fc1ccccc1COc1cccc(/C=N/n2cnnc2)c1
inactive: growth inhibition [1] 2.62% | growth inhibition [2] 11.6% | viability increase [3] 0.12% | viability [4] 96.2% | viability [5] 84.9% | inhibition [6] 0.35% | RAM network inhibition [7] 0.15%

CCCOc1ccc(C(=O)NCCC(=O)NCCCC(=O)OCC)cc1
inactive: growth inhibition [1] -14.6% | growth inhibition [2] -20.7% | viability increase [3] 0.2% | viability [4] 91.8% | viability [5] 104% | inhibition [6] 1.34% | RAM network inhibition [7] 0.47%

CC1CC(C)CN(CCCNC(=O)CNC(=O)Cn2ccc3ccccc3c2=O)C1 (stereo unspecified)
inactive: growth inhibition [1] -3% | growth inhibition [2] -19.7% | viability increase [3] -0.78% | viability [4] 104% | viability [5] 98.9% | inhibition [6] 0.76% | RAM network inhibition [7] 2.22%

COc1ccc(C(=O)N2CCC(C(=O)Nc3ccc(OC)c(OC)c3)CC2)cc1
inactive: growth inhibition [1] -6.75% | growth inhibition [2] -8.78% | viability increase [3] -0.38% | viability [4] 89.7% | viability [5] 89% | inhibition [6] 1.28% | RAM network inhibition [7] 2.4%

COc1ccc(OC)c(-n2c(SCC(=O)Nc3cc(C)on3)nnc2-c2c[nH]c3ccccc23)c1
inactive: growth inhibition [1] -1.04% | growth inhibition [2] 6.54% | viability increase [3] -2.74% | viability [4] 79.2% | viability [5] 78.8% | inhibition [6] 1.31% | RAM network inhibition [7] 1.29%

Cc1cc(C)c(S(=O)(=O)Nc2ccc(OCC(=O)O)cc2)c(C)c1
inactive: growth inhibition [1] -6.34% | growth inhibition [2] -3.2% | viability increase [3] -0.81% | viability [4] 93.7% | viability [5] 90.5% | inhibition [6] -0.28% | RAM network inhibition [7] -0.63%
